Calls of active or inactive are those of the source. The calls are words filed in the database; no cut-off is given here.
What was measured:
[1] = system: SW-620; experiment: Antitumor activity against human SW620 cells xenografted in BALB/c-nude mouse assessed as reduction of tumor weight at 100 mg/kg, po administered every other day from day 2 to 21 (reference value: 417 mg); assay type: functional
Procedure, shortened: (§1)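 Male BALB/c-nude mice; 2 × 10^6 tumour cells in 0.2 mL PBS injected intradermally into the flank on day 0, n = 10 per group. Oral dosing every other day for 3 weeks, starting 2 days after inoculation. Caliper tumour volume = (width)2 × length/2, measured periodically. Tumours excised and weighed at day 21. Means ± SE.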

[2] = system: SW-620; experiment: Antitumor activity against human SW620 cells xenografted in BALB/c-nude mouse assessed as reduction of tumor volume at 100 mg/kg, po administered every other day from day 2 to 21; assay type: functional, organism-based; set-up: dose 100 mg/kg; procedure, shortened: as §1
[3] = system: HCT-116; experiment: Antitumor activity against human HCT116 cells xenografted in BALB/c-nude mouse assessed as reduction of tumor volume at 100 mg/kg, po administered every other day from day 2 to 21; assay type: functional, organism-based; set-up: dose 100 mg/kg; procedure, shortened: as §1
[4] = system: SW-620; experiment: Induction of apoptosis in human SW620 cells assessed as increase of Bax protein expression after 24 hrs by immunoblotting; assay type: functional, cell-based
Procedure, shortened: (§2)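 HCT-116 or SW-620 cells treated with 0–10 μM for 24 h, lysed, and run on 15% SDS-PAGE immunoblots. Probed for Bcl-2 (1:1000), Bax (1:500), caspase-9/-3 and their cleaved forms (1:1000), and β-actin (1:1000). Bands quantified by densitometry; means ± SD of three experiments in duplicate.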

[5] = system: SW-620; experiment: Induction of apoptosis in human SW620 cells assessed as reduction of Bcl-2 protein expression at 0.5 to 10 uM after 24 hrs by immunoblotting; assay type: functional, cell-based; procedure, shortened: as §2
[6] = system: SW-620; experiment: Induction of apoptosis in human SW620 cells at 10 uM after 48 hrs using Annexin V-FITC and propidium iodide staining by flow cytometry (reference value: 3.8 +/- 2.1%); assay type: functional
Procedure, shortened: (§3)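 Subconfluent cells in RPMI 1640 + 10% FBS treated with 0–10 μM for 48 h. Harvested cells incubated 10 min with FITC-annexin V/PI, then analysed by flow cytometry (488/525 nm for annexin V-FITC, 488/675 nm for PI). Reported as % apoptotic cells, means ± SD of three experiments in triplicate.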

[7] = system: HCT-116; experiment: Induction of apoptosis in human HCT116 cells at 10 uM after 48 hrs using Annexin V-FITC and propidium iodide staining by flow cytometry (reference value: 7.6 +/- 3%); assay type: functional; procedure, shortened: as §3
[8] = system: SW-620; experiment: Effect on Cdk inhibitor gene expression in p53 deficient human SW620 cells at 0.5 to 10 uM after 24 hrs by immunoblotting; assay type: functional, cell-based
[9] = system: SW-620; experiment: Effect on p57 expression in p53 deficient human SW620 cells at 0.5 to 10 uM after 24 hrs by immunoblotting; assay type: functional, cell-based
[10] = system: SW-620; experiment: Increase of p21 expression in human SW620 cells at 0.5 to 10 uM after 24 hrs by immunoblotting; assay type: functional, cell-based
Procedure, shortened: (§4)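 HCT-116 or SW-620 cells treated with 0–10 μM for 24 h. Lysates probed for p21 by SDS-PAGE immunoblotting with ECL detection; β-actin as loading control.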

[11] = system: HCT-116; experiment: Increase of p21 expression in human HCT116 cells at 0.1 to 10 uM after 24 hrs by immunoblotting; assay type: functional, cell-based; procedure, shortened: as §4
[12] = system: SW-620; experiment: Decrease of cyclin E expression in human SW620 cells after 24 hrs by immunoblotting; assay type: functional, cell-based
Procedure, shortened: (§5)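 HCT-116 or SW-620 cells exposed to 0–10 μM for 24 h. Cells lysed in Tris/NaCl/EDTA/1% Triton X-100 buffer with protease and phosphatase inhibitors at 4 °C, protein measured by BCA. Lysates run on 10–12.5% SDS-PAGE and immunoblotted, ECL detection. Cdk2, cyclin A and cyclin E antibodies used at 1:500; β-actin as loading control.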

[13] = system: HCT-116; experiment: Decrease of Cdk2 expression in human HCT116 cells after 24 hrs by immunoblotting; assay type: functional, cell-based; procedure, shortened: as §5
[14] = system: SW-620; experiment: Cell cycle arrest in human SW620 cells assessed as accumulation at G0/G1 phase at 0.5 uM after 48 hrs using propidium iodide staining by flow cytometry (reference value: 47.8 +/- 1.2%); assay type: functional
[15] = system: SW-620; experiment: Cell cycle arrest in human SW620 cells assessed as accumulation at G0/G1 phase at 2 uM after 48 hrs using propidium iodide staining by flow cytometry (reference value: 47.8 +/- 1.2%); assay type: functional
[16] = system: SW-620; experiment: Cell cycle arrest in human SW620 cells assessed as accumulation at S phase at 10 uM after 48 hrs using propidium iodide staining by flow cytometry (reference value: 43.1 +/- 1%); assay type: functional
[17] = system: HCT-116; experiment: Cell cycle arrest in human HCT116 cells assessed as accumulation at S phase after 48 hrs using propidium iodide staining by flow cytometry; assay type: functional, cell-based
[18] = system: HCT-116; experiment: Cell cycle arrest in human HCT116 cells assessed as accumulation at S phase at 10 uM after 48 hrs using propidium iodide staining by flow cytometry (reference value: 36.3 +/- 1.7%); assay type: functional
[19] = system: HCT-116; experiment: Cell cycle arrest in human HCT116 cells assessed as accumulation at S phase at 5 uM after 48 hrs using propidium iodide staining by flow cytometry (reference value: 36.3 +/- 1.7%); assay type: functional
[20] = system: HCT-116; experiment: Cell cycle arrest in human HCT116 cells assessed as accumulation at G0/G1 phase at 0.5 uM after 48 hrs using propidium iodide staining by flow cytometry (reference value: 56.7 +/- 1.9%); assay type: functional
[21] = system: HCT-116; experiment: Cell cycle arrest in human HCT116 cells assessed as accumulation at G2/M phase at 0.1 uM after 48 hrs using propidium iodide staining by flow cytometry (reference value: 7.1 +/- 0.3%); assay type: functional
[22] = system: HCT-116; experiment: Cytotoxicity against human HCT116 cells assessed as cell viability at 10 uM after 48 to 72 hrs; assay type: functional, cell-based
Procedure, shortened: (§6)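 Cells seeded at 10^5 per well in RPMI 1640/10% FBS at 37 °C. Subconfluent cells exposed to 0, 0.1, 0.5, 1, 2, 5 or 10 μM for 48 h, or to 10 μM for 24, 48 and 72 h; ethanol vehicle, at most 0.01% v/v final. Cells trypsinized and counted by hemocytometer. Viability as % of control, means ± SD, three experiments in triplicate.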

[23] = Cytotoxicity against human CCD-112CoN cells assessed as cell viability up to 10 uM after 24 to 72 hrs; assay type: cell-based; procedure, shortened: as §6
[24] = system: SW-620; experiment: Cytotoxicity against human SW620 cells assessed as cell viability at 0.1 to 2 uM after 24 to 72 hrs; assay type: functional, cell-based; procedure, shortened: as §6
[25] = system: SW-620; experiment: Cytotoxicity against human SW620 cells at 0.5 to 10 uM; assay type: functional, cell-based; details: TDE = time-dependent effect
Procedure, shortened: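 SW-620 cells seeded at 10^5 per well in RPMI 1640 + 10% FBS at 37 °C, then treated when subconfluent with 0–10 μM for 48 h (or 10 μM for 24–72 h). Ethanol vehicle, at most 0.01% v/v final. Cells trypsinized and counted on a hemocytometer. Result given as % of control, means ± SD of three experiments in triplicate.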

[26] = system: HCT-116; experiment: Cytotoxicity against human HCT116 cells after 24 to 72 hrs; assay type: functional, cell-based; procedure, shortened: as §6
[27] = system: HCT-116; experiment: Cytotoxicity against human HCT116 cells assessed as inhibition of cell viability at 10 uM after 24 hrs; details: HCT-116, 24 h

CC(C)c1cccc(=O)c(O)c1 [HINOKITIOL]
Activity [1]: 252 mg
Activity [2]: Active
Activity [3]: Active
Activity [4]: Dose-dependent effect
Activity [5]: Active
Activity [6]: 80.3%
Activity [7]: 24.7%
Activity [8]: inactive
Activity [9]: inactive
Activity [10]: Active
Activity [11]: Active
Activity [12]: Dose-dependent effect
Activity [13]: Dose-dependent effect
Activity [14]: 48.3%
Activity [15]: 43.1%
Activity [16]: 87%
Activity [17]: Dose-dependent effect
Activity [18]: 53.8%
Activity [19]: 43.5%
Activity [20]: 56.5%
Activity [21]: 7.5%
Activity [22]: Active
Activity [23]: Non-toxic
Activity [24]: Active
Activity [25]: tde
IC50 [26]: 4.5 µM
growth inhibition (GI) [26]: Dose-dependent effect
inhibition of viability at 10 µM [27]: 27%
